# Data: ChEMBL document CHEMBL3244326, “Synthesis and antiviral activity of certain thiazole C-nucleosides” (J Med Chem, 1977)
# Calls of active or inactive are those of the source. The calls are words filed in the database; no cut-off is given here.
# Experiments:
# Ehrlich [1] = assay: Inhibition of purine nucleotide biosynthesis in mouse Ehrlich ascites tumor cells assessed as inhibition of [14C]hypoxanthine into guanine nucleotides at 1 mM after 60 mins incubation; assay type: functional; conditions: 1 h
# Procedure, shortened: (§1)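 Ehrlich ascites tumor cell suspensions preincubated at 37 °C for 20 min with or without 1 mM compound. [14C]Hypoxanthine (55 µCi/µmol) then added to a final 0.1 mM, followed by 60 min more incubation. Adenine (AMP+ADP+ATP) and guanine (GMP+GDP+GTP) nucleotides separated by TLC on PEI-cellulose; % inhibition of label incorporation.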
# Ehrlich [2] = assay: Inhibition of purine nucleotide biosynthesis in mouse Ehrlich ascites tumor cells assessed as inhibition of [14C]hypoxanthine into adenine nucleotides at 1 mM after 60 mins incubation; assay type: functional; conditions: 1 h; procedure, shortened: as §1
# Human alphaherpesvirus 1 = assay: Antiviral activity against type 1 herpes simplex virus type 1 infected in human KB cells assessed as reduction in cytopathic effect after 72 hrs incubation; assay type: functional, organism-based
# Procedure, shortened: (§2)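 Human nasopharyngeal carcinoma (KB) cells infected with virus and tested at compound concentrations of 1000 to 1 ug/ml. After 72 h incubation at 37 °C, inhibition of viral cytopathic effect was scored by observation and expressed as a virus rating (VR). Values are the average of one to five tests.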
# KB = assay: Antiviral activity against type 13 rhinovirus infected in human KB cells assessed as reduction in cytopathic effect after 72 hrs incubation; assay type: functional, cell-based; conditions: Human rhinovirus A13; procedure, shortened: as §2
# Mus musculus [3] = assay: Toxicity in mouse assessed as survival at 99 mg/kg, po; assay type: organism-based; set-up: dose 99 mg/kg, route oral; conditions: in vivo
# Procedure, shortened: (§3)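 Uninfected toxicity-control mice, 5 per dose, received compound by the oral route alongside the infected groups. Survivors/total recorded, and weight gain was observed.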
# Human respirovirus 1 [4] = assay: Antiviral activity against type 1 parainfluenza virus infected in mouse assessed as mouse mean death day at 49.5 mg/kg, po thrice a day for 8 days after 1 hr viral infection (reference value: 8.9 days); assay type: functional
# Human respirovirus 1 [5] = assay: Antiviral activity against type 1 parainfluenza virus infected in mouse assessed as mouse mean death day at 99 mg/kg, po thrice a day for 8 days after 1 hr viral infection (reference value: 8.9 days); assay type: functional
# Human respirovirus 1 [6] = assay: Antiviral activity against type 1 parainfluenza virus infected in mouse assessed as mouse mean death day at 26 mg/kg, po thrice a day for 8 days after 1 hr viral infection (reference value: 8.9 days); assay type: functional
# Human respirovirus 1 [7] = assay: Antiviral activity against type 1 parainfluenza virus infected in mouse assessed as mouse mean death day at 52 mg/kg, po thrice a day for 8 days after 1 hr viral infection (reference value: 8.9 days); assay type: functional
# Human respirovirus 1 [8] = assay: Antiviral activity against type 1 parainfluenza virus infected in mouse assessed as mouse mean death day at 104 mg/kg, po thrice a day for 8 days after 1 hr viral infection (reference value: 8.9 days); assay type: functional
# Human respirovirus 1 [9] = assay: Antiviral activity against type 1 parainfluenza virus infected in mouse assessed as mouse survival at 104 mg/kg, po thrice a day for 8 days after 1 hr viral infection; assay type: functional, organism-based; set-up: dose 104 mg/kg
# Procedure, shortened: (§4)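 Sendai (type 1 parainfluenza) virus given intranasally to female mice (18-20 g). Oral dosing three times daily for 8 days, beginning 1 h post-inoculation; 10 infected mice per dose, with a carboxymethylcellulose placebo group. Survivors/total counted, with p values for the survivor increase.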
# Mus musculus [10] = assay: Toxicity in mouse assessed as survival at 104 mg/kg, po; assay type: organism-based; set-up: dose 104 mg/kg, route oral; conditions: in vivo; procedure, shortened: as §3
# Human respirovirus 1 [11] = assay: Antiviral activity against type 1 parainfluenza virus infected in mouse assessed as mouse mean death day at 155 mg/kg, po thrice a day for 8 days after 1 hr viral infection (reference value: 8.9 days); assay type: functional
# Mus musculus [12] = assay: Toxicity in mouse assessed as survival at 77.5 mg/kg, po; assay type: organism-based; set-up: dose 77.5 mg/kg, route oral; conditions: in vivo; procedure, shortened: as §3
# Human respirovirus 1 [13] = assay: Antiviral activity against type 1 parainfluenza virus infected in mouse assessed as mouse survival at 77.5 mg/kg, po thrice a day for 8 days after 1 hr viral infection; assay type: functional, organism-based; set-up: dose 77.5 mg/kg; procedure, shortened: as §4
# Mus musculus [14] = assay: Toxicity in mouse assessed as survival at 155 mg/kg, po; assay type: organism-based; set-up: dose 155 mg/kg, route oral; conditions: in vivo; procedure, shortened: as §3
# Human respirovirus 1 [15] = assay: Antiviral activity against type 1 parainfluenza virus infected in mouse assessed as mouse mean death day at 38.8 mg/kg, po thrice a day for 8 days after 1 hr viral infection (reference value: 8.9 days); assay type: functional
# Human respirovirus 1 [16] = assay: Antiviral activity against type 1 parainfluenza virus infected in mouse assessed as mouse mean death day at 77.5 mg/kg, po thrice a day for 8 days after 1 hr viral infection (reference value: 8.9 days); assay type: functional
# Human respirovirus 1 [17] = assay: Antiviral activity against type 1 parainfluenza virus infected in mouse assessed as mouse survival at 38.8 mg/kg, po thrice a day for 8 days after 1 hr viral infection; assay type: functional, organism-based; set-up: dose 38.8 mg/kg; procedure, shortened: as §4
# Human respirovirus 1 [18] = assay: Antiviral activity against type 1 parainfluenza virus infected in mouse assessed as mouse survival at 155 mg/kg, po thrice a day for 8 days after 1 hr viral infection; assay type: functional, organism-based; set-up: dose 155 mg/kg; procedure, shortened: as §4
SMILES,inhibition at 1000 µM (Ehrlich [1]),inhibition at 1000 µM (Ehrlich [2]),Activity (Human alphaherpesvirus 1),Activity (KB),further results
NC(=O)c1csc(-c2ccc(CO)o2)n1,0%,0%,inactive,inactive,
NC(=S)c1csc([C@@H]2O[C@H](CO)[C@@H](O)[C@H]2O)n1,12%,0%,inactive,inactive,
NC(=O)c1ncn([C@@H]2O[C@H](CO)[C@@H](O)[C@H]2O)n1 [RIBAVIRIN],,,,,Activity (Mus musculus [3]): Non-toxic; Time (Human respirovirus 1 [4]): 12 days; Time (Human respirovirus 1 [5]): 10 days
NC(=O)c1cnc([C@@H]2O[C@H](CO)[C@@H](O)[C@H]2O)s1,6.8%,1%,inactive,inactive,
NC(=O)c1csc([C@@H]2O[C@H](CO)[C@@H](O)[C@H]2O)n1 [TIAZOFURIN],69%,0%,Active,Active,Time (Human respirovirus 1 [6]): 10.9 days; Time (Human respirovirus 1 [7]): 11 days; Time (Human respirovirus 1 [8]): 12.3 days; Survival (Human respirovirus 1 [9]): Active; Activity (Mus musculus [10]): Non-toxic
CC(=O)OC[C@H]1O[C@@H](c2nc(C(N)=O)cs2)[C@H](OC(C)=O)[C@@H]1OC(C)=O,42%,0%,Active,inactive,Time (Human respirovirus 1 [11]): 8.6 days; Activity (Mus musculus [12]): Non-toxic; Survival (Human respirovirus 1 [13]): Active; Activity (Mus musculus [14]): Non-toxic; Time (Human respirovirus 1 [15]): 11 days; Time (Human respirovirus 1 [16]): 11.9 days; Survival (Human respirovirus 1 [17]): Active; Survival (Human respirovirus 1 [18]): Active
C[C@H]1O[C@@H](c2nc(C(N)=O)cs2)[C@H](O)[C@@H]1O,0%,0%,inactive,inactive,
